This is a sample that favours compounds with a hit; in the whole collection about 2.9% have one here.
MEKK2 WT-MEK5 – raises or lowers MEK5 binding to wildtype human MEKK2 PB1 domain; Q9Y2U5; bead flow cytometry, Alexa488-MEK5 binding to MEKK2 WT; actives lie on both sides; binding response (% of control), % at 10 µM; 290,000 compounds, 1.1% hits; AID 1531; in the data active means binding response below about 67% or above about 130%
Apaf1 inhib – inhibitors of human Apaf-1 apoptosome; O14727; inhibition, % at 20 µM; reconstituted apoptosome caspase-3 activity, DEVD-Rh110 fluorescence; 330,000 compounds, 0.71% hits; active means inhibition of at least 40% at 20 µM;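 further: plate controls were DMSO wells for no effect and DEVD-CHO caspase inhibitor wells for full effect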
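System: reconstituted apoptosome with Apaf-1, cytochrome c, caspase-9, procaspase-3, dATP; Signal: Rh110 fluorescence intensity; Schedule: 30 min compound preincubation, 50 min activation, room temperature; Reagent: cytochrome c trigger plus (Z-DEVD)2-Rh110 caspase-3 substrate.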
MEKK3 PB1 HTS – raises or lowers MEK5 binding to the human MEKK3 PB1 domain; AID 1529; binding response (% of control), % at 10 µM; bead-based flow cytometry, Alexa488-MEK5 binding to MEKK3; actives lie on both sides; 0 = blocked by unlabeled MEK5, 100 = vehicle; 290,000 compounds, 1.4% hits; Q99759;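 active means binding response more than 3 SD above or below the average of its plate-row segment, actives on both sides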;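 further: Alexa488 bead fluorescence after subtracting the streptavidin-only scavenger bead signal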
UBC13 polyUb – inhibitors of human UBC13 polyubiquitin chain formation | 330,000 compounds, 0.47% hits | TR-FRET | P61088 | inhibition, % at 20 µM; in the data active means inhibition above about 45%, passing the limit was not always enough
Target sequence (P61088 whole entry, looked up): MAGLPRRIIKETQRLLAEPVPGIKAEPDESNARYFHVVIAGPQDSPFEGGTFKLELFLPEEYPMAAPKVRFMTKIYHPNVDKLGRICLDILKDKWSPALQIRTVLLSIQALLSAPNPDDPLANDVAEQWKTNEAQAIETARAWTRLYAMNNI
MEKK2mut PB1 HTS – signal of MEK5 binding to mutant human MEKK2 PB1 domain. bead flow cytometry, Alexa488-MEK5 binding to MEKK2 mutant. percent response, % at 10 µM. 290,000 compounds, 0.35% hits. AID 1530; in the data active means percent response above about 24%, passing the limit was not always enough
MEKK2wt confirm – raises or lowers MEK5 binding to wildtype human MEKK2, retest. shares compounds with MEKK3 PB1 HTS. bead flow cytometry, Alexa488-MEK5 binding to MEKK2 WT; actives lie on both sides. binding response (% of control), % at 10 µM. 5,900 compounds, 2.4% hits; in the data active means binding response below about 16% or above about 210%; inactive means in between
MEKK2mut confirm – signal of MEK5 binding to mutant human MEKK2, retest | AID 1893 | percent response, % at 10 µM | 5,900 compounds, 2% hits | shares compounds with MEKK3 PB1 HTS | bead flow cytometry, Alexa488-MEK5 binding to MEKK2 mutant; in the data active means percent response mostly above about 71%, no sharp cut-off; inactive means mostly below about 38%;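 further: higher means compound restores mutant binding toward wildtype level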
MEKK3 confirm – confirmation of inhibitors of MEK5 binding to human MEKK3; shares compounds with MEKK3 PB1 HTS; bead flow cytometry, Alexa488-MEK5 binding to MEKK3; hits give low values; binding response (% of control), % at 10 µM; 5,900 compounds, 1.8% hits;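 active means binding response below 72% of control, or above a set upper limit, though filed actives all read lower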;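 further: 100% = DMSO only wells and 0% = binding blocked by excess unlabeled MEK5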
Casp3 UBC13 ctr – inhibits human caspase-3 in UBC13 counter-screen; inhibition, % at 20 µM; Recombinant caspase-3, Caspase-Glo 3/7 luminescence, 60 min; shares compounds with UBC13 polyUb; 1,400 compounds, 4% hits;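 active means mean inhibition across replicates above about 26%, limit read from the data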;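 further: plate controls were DMSO with caspase-3 for no effect and DMSO wells lacking enzyme for full effect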
Target sequence (P42574 whole entry, looked up): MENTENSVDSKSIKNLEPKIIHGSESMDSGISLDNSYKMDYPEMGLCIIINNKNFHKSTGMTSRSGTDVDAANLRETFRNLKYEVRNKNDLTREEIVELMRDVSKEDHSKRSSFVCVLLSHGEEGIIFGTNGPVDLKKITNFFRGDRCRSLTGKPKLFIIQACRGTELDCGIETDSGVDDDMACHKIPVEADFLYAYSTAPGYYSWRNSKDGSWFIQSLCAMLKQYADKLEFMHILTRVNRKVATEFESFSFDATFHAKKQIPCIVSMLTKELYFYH
UBC13 conf – confirmation of human UBC13 polyubiquitin inhibitors | shares compounds with UBC13 polyUb | UBC13 polyubiquitination, TR-FRET, biochemical | inhibition, % at 10 µM | 1,400 compounds, 68% hits | AID 488859; in the data active means inhibition above about 45%
Apaf-1 inh conf2 – confirmation of Apaf-1 inhibitors. 1,800 compounds, 25% hits. AID 504614. reconstituted apoptosome, caspase-3 DEVD-Rh110 fluorescence. shares compounds with Apaf1 inhib. inhibition, % at 20 µM;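 active means mean inhibition of at least 40% at 20 µM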;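 further: plate controls were DMSO wells for no effect and DEVD-CHO caspase inhibitor control wells for full effect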
Rh110 quench – Rh110 signal interference in Apaf-1 inhibitor counter-screen. shares compounds with Apaf1 inhib. Rh110 fluorescence interference, quenched caspase reaction. activation (fluorescence interference), % at 20 µM. 1,800 tested, under 10 active. AID 504615;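 active means signal rise of 40% or more at 20 µM, treated as a fluorescence artifact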
Apaf1 inh interf – shows fluorescence interference in the Apaf-1 inhibitor assay format; shares compounds with Apaf1 inhib; fluorescence interference counterscreen, Apaf-1 assay format; IC50, µM; 460 tested, under 10 active; call rule not given here
Active calls of the source: *; i = inactive; nt = no result shown; ! = not active in a repeat; [ ] = remark or other dose.

SMILES	MEKK2 WT-MEK5	Apaf1 inhib	MEKK3 PB1 HTS	UBC13 polyUb	MEKK2mut PB1 HTS	MEKK2wt confirm	MEKK2mut confirm	MEKK3 confirm	Casp3 UBC13 ctr	UBC13 conf	Apaf-1 inh conf2	Rh110 quench	others
Nc1c(Cl)cc([N+](=O)[O-])cc1Cl	nt	-5.5	nt	-5.2	nt	nt	nt	nt	nt	nt	nt	nt
Clc1ccc(CSC(Cn2ccnc2)c2ccc(Cl)cc2Cl)cc1 (stereo unspecified)	103.0	39.1	104.0	43.6	5.0	nt	nt	nt	nt	nt	nt	nt
CCC(=NCc1ccco1)c1c(O)n(-c2ccccc2C)c(=O)[nH]c1=O	103.0	-8.3	103.0	2.8	2.0	nt	nt	nt	nt	nt	nt	nt
O=C(C[N+]12CCC(CC1)C(CO)C2)c1ccc(Br)cc1 (stereo unspecified)	101.0	-7.8	99.0	1.8	4.0	nt	nt	nt	nt	nt	nt	nt
Cc1ccc2c(c1)C1CN(C)CCC1N2C(=O)CCCN1C(=O)c2cccc3cccc(c23)C1=O (stereo unspecified)	103.0	-13.7	95.0	88.8*	-3.0	nt	nt	nt	-1.6	100.8*	nt	nt
O=c1cccc2n1CC1CC2CN(Cc2ccc3c(c2)OCO3)C1 (stereo unspecified)	-1.0*[inhibitor]	-12.9	2.0*[inhibitor]	9.5	-27.0	109.0	16.0	109.0	nt	nt	nt	nt
CNc1ccc2nc3ccccc3[n+](C)c2c1	2.0*[inhibitor]	88.9*	88.0	i	-5.0	95.0	6.0	94.0	nt	nt	61.7*	8.8	Apaf1 inh interf=>100
Cc1nc2c(=O)n(C)c(=O)nc-2n(C)n1	106.0	99.0*	92.0	-23.0	4.0	nt	nt	nt	nt	nt	100.3*	-2.9	Apaf1 inh interf=>100
O=C1C(Cc2cnc[nH]2)NC(=S)N1c1ccccc1 (stereo unspecified)	108.0	5.0	106.0	86.5*	15.0	nt	nt	nt	1.7	103.8*	nt	nt
Cc1ccc(C(=O)N[C@@H](C)CN2C3=NC[C@@H](Cc4ccccc4)N3C[C@H]2Cc2ccc(O)cc2)cc1Br	248.0*	27.9	108.0	77.0*	103.0*	159.0	61.0	107.0	-1.2	75.7*	nt	nt
CC(C)(C)c1ccc(C(=O)C2CCCN(C3CCC3)C2)cc1 (stereo unspecified)	94.0	-0.4	96.0	0.5	-10.0	nt	nt	nt	nt	nt	nt	nt
C=C1C2C[C@@]3([C@@H]1O)[C@@H](C[C@@H]2O)[C@@]12C4[C@@H]3C[C@@H]1[C@@](C)(CC[C@@H]2O)CN4CC	nt	0.9	nt	3.5	nt	nt	nt	nt	nt	nt	nt	nt
Clc1ccc(C(c2ccc(Cl)cc2)n2cc[n+](CC(OCc3ccc(Cl)cc3Cl)c3ccc(Cl)cc3Cl)c2)cc1 (stereo unspecified)	nt	89.5*	nt	104.2*	nt	nt	nt	nt	-3.0	105.6*	78.9*	7.8	Apaf1 inh interf=>100
CNCC(O)c1cc(OCc2ccccc2)c(OCc2ccccc2)cc1F (stereo unspecified)	138.0*	7.9	103.0	52.6*	17.0	125.0	12.0	104.0	1.8	38.6	nt	nt
CSc1ccc(CN2CCN(C(=O)COc3cccc(C)c3)CC2)cc1	103.0	13.6	100.0	-12.1	2.0	nt	nt	nt	nt	nt	nt	nt
CCOC(=O)c1c(N)n(Cc2ccc(OC)cc2)c2nc3ccccc3nc12	105.0	nt	109.0	nt	8.0	nt	nt	nt	nt	nt	nt	nt
CCCCn1c(=O)c(C(=O)NCc2ccccc2)c(O)c2ccccc21	109.0	-7.9	109.0	15.5	6.0	nt	nt	nt	nt	nt	nt	nt
Cc1ccc(C(=O)N[C@@H](C)CN2C3=NC[C@H](Cc4ccccc4)N3C[C@H]2Cc2ccc(O)cc2)cc1Br	168.0*	28.3	112.0	65.1*	31.0*	155.0	25.0	88.0	2.5	64.6*	nt	nt
O=[N+]([O-])c1ccc(N2CCOCC2)c2ccncc12	90.0	-5.2	89.0	-18.4	-3.0	nt	nt	nt	nt	nt	nt	nt
CCCCCCCSc1cc(OC)c(CCN(C)C)cc1OC	147.0*	56.3*	104.0	49.9*	28.0*	155.0	21.0	100.0	-2.7	56.1*	12.7	10.8
C[C@]12CCC3C(CC[C@H]4C[C@@H](O)CC[C@]34C)C1CC[C@@H]2OC(=O)[C@H](N)CCCCN (stereo partly specified)	nt	22.6	nt	105.2*	nt	nt	nt	nt	1.8	106.5*	nt	nt
O=S1(=O)N(Cc2ccc(F)cc2)CCCN1Cc1ccccc1Cl	106.0	18.4	105.0	2.6	2.0	nt	nt	nt	nt	nt	nt	nt
O=c1[nH]c2ccccc2n1C1CCN(CCCC(c2ccc(F)cc2)c2ccc(F)cc2)CC1	146.0*	55.6*	83.0	40.4	31.0*	195.0	66.0	109.0	nt	nt	13.9	1.6
CCN(CC)c1ccc(N=Cc2c(O)n(Cc3ccco3)c(=O)[nH]c2=O)cc1	92.0	0.9	97.0	-11.6	-5.0	nt	nt	nt	nt	nt	nt	nt
C[N+]1(C)C2CC(OC(=O)[C@H](CO)c3ccccc3)CC1C1OC12 (stereo partly specified)	nt	-2.5	nt	4.5	nt	nt	nt	nt	nt	nt	nt	nt
SMILES	MEKK2 WT-MEK5	Apaf1 inhib	MEKK3 PB1 HTS	UBC13 polyUb	MEKK2mut PB1 HTS	MEKK2wt confirm	MEKK2mut confirm	MEKK3 confirm	Casp3 UBC13 ctr	UBC13 conf	Apaf-1 inh conf2	Rh110 quench	others
COCCNC(=O)c1c(N)n(CCC(C)C)c2nc3ccccc3nc12	94.0	82.1*	101.0	35.5	4.0	nt	nt	nt	nt	nt	29.6	9.4
NC(N)=N/N=C/c1ccc(N(c2ccccc2)c2ccccc2)cc1	235.0*	61.5*	114.0	106.6*	73.0*	205.0	63.0	111.0	-5.7	118.7*	43.3*	3.2	Apaf1 inh interf=>100
CC[C@@H](CO)NC(=O)[C@@H]1C=C2c3cccc4c3c(cn4C)C[C@H]2N(C)C1	38.0*![inhibitor]	68.6*!	66.0*![inhibitor]	-39.3	7.0	109.0	7.0	104.0	nt	nt	17.1	-0.5
CC(C)CCn1c(=O)c(C(=O)NCc2ccco2)c(O)c2ccccc21	102.0	-5.0	109.0	0.5	16.0	nt	nt	nt	nt	nt	nt	nt
CCCCn1c(=O)c(C(=O)Nc2ccccc2S(N)(=O)=O)c(O)c2ccccc21	108.0	10.8	102.0	52.7*	5.0	nt	nt	nt	-1.9	15.2	nt	nt
Clc1ccc(COC(Cn2ccnc2)c2ccc(Cl)cc2Cl)cc1 (stereo unspecified)	103.0	39.6	82.0	49.6*	6.0	nt	nt	nt	3.2	19.5	nt	nt
S=C(NCCc1ccccc1)NCCc1cnc[nH]1	100.0	1.9	98.0	-4.4	3.0	nt	nt	nt	nt	nt	nt	nt

Assay outcomes as filed in PubChem BioAssay.
